# Data: ChEMBL document CHEMBL3351814, “Discovery of selective hexapeptide agonists to human neuromedin U receptors types 1 and 2” (J Med Chem, 2014)
# The source made the active and inactive calls. The calls are words filed in the database; no cut-off is given here. Where a SMILES comes first, the peptide text is derived from it. [ ]: non-standard residue; d: D form. The star is where a group is joined. Propanoyl(3-(3-pyridyl)) = O=C(CCc1cccnc1)*; 2Nal = N[C@@H](Cc1ccc2ccccc2c1)C(=O)O; Propanoyl(3-cHex) = O=C(CCC1CCCCC1)*; Hydrocinnamoyl = O=C(CCc1ccccc1)*; Dap = NC[C@H](N)C(=O)O
# Key:
# Homo sapiens [1] = species: Homo sapiens; test: Selectivity ratio of PC50 for human NMUR2 to PC50 for human NMUR1
# In short: (§1)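 Ratio of PC50 values from the CHO stable-line calcium assays. NMUR1 selectivity is PC50(NMUR2)/PC50(NMUR1); NMUR2 selectivity is PC50(NMUR1)/PC50(NMUR2).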
# Neuromedin-U receptor 2 [2] = target: T1, Neuromedin-U receptor 2 (Homo sapiens, UniProt Q9GZQ4); test: Agonist activity at human NMUR2 expressed in CHO cells by calcium mobilization assay; type: functional, cell-based
# T1 sequence (Q9GZQ4 whole entry): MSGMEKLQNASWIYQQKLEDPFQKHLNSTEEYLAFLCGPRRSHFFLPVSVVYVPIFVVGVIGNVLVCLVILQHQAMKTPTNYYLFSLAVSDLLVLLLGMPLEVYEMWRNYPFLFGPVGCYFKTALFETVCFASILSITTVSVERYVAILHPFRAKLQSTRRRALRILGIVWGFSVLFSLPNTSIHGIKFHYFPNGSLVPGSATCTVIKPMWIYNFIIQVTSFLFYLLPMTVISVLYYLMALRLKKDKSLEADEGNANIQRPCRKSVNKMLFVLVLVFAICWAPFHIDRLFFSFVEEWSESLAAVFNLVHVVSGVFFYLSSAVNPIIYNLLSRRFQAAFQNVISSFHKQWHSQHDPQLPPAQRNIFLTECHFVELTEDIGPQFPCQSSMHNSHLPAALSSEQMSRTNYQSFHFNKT
# In short: (§2)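 Calcium mobilization in CHO cells stably expressing human NMUR1 or NMUR2, Fluo-4-AM loaded, read on a fluorometric imaging plate reader. Peptides tested at 10−12 to 10−6 M final in triplicate. EC50 derived from the curves. Intrinsic activity is the maximal response as % of the endogenous agonist hNMU.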
# [3] = target: T2, Neuromedin-U receptor 1 (Homo sapiens) (UniProt Q9HB89); test: Agonist activity at human NMUR1 expressed in CHO cells assessed as concentration required to induce 50% response by calcium mobilization assay relative to NMU; type: functional, cell-based
# T2 sequence (whole entry): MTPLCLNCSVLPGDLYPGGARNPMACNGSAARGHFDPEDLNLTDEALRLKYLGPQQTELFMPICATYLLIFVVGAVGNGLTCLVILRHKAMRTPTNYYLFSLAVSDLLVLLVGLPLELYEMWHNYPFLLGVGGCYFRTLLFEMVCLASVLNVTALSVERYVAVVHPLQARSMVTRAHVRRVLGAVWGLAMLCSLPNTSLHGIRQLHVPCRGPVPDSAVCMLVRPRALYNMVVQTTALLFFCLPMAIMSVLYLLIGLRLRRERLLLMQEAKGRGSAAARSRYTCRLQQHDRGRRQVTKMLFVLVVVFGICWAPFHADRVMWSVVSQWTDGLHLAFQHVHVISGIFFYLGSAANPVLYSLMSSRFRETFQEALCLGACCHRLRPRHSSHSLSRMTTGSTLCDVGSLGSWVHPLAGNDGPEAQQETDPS
# In short: (§3)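 CHO cells stably expressing human NMUR1 (CHO/NMUR1-9) or NMUR2 (CHO/NMUR2-8), selected with G418, seeded 2.0 × 10^4 cells/well. Cells loaded 40 min with 4 μM Fluo-4-AM in HBSS/10 mM HEPES/2.5 mM probenecid pH 7.4. Peptides from 20 mM DMSO stocks applied at 10−12 to 10−6 M final, triplicate, FLIPR read-out. PC50 is the concentration giving 50% of the response to hNMU at 1000 nM.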
# Neuromedin-U receptor 1 [4] = target: T3, Neuromedin-U receptor 1 (Homo sapiens, UniProt Q9HB89); test: Agonist activity at human NMUR1 expressed in CHO cells by calcium mobilization assay; type: functional, cell-based
# T3 sequence (Q9HB89 whole entry): T2 sequence (whole entry)
# Homo sapiens [5] = species: Homo sapiens; test: Selectivity ratio of PC50 for human NMUR1 to PC50 for human NMUR2; in short: as §1
# Neuromedin-U receptor 2 [6] = target: T1, Neuromedin-U receptor 2; test: Agonist activity at human NMUR2 expressed in CHO cells assessed as concentration required to induce 50% response by calcium mobilization assay relative to NMU; type: functional, cell-based; in short: as §3
# Neuromedin-U receptor 2 [7] = target: T1, Neuromedin-U receptor 2; test: Partial agonist activity at human NMUR2 expressed in CHO cells by calcium mobilization assay; type: functional, cell-based; in short: as §2
# Neuromedin-U receptor 2 [8] = target: T1, Neuromedin-U receptor 2; test: Agonist activity at human NMUR2 expressed in CHO cells at 10^-12 to 10^-6 M by calcium mobilization assay relative to NMU; type: functional, cell-based; in short: as §3
# Neuromedin-U receptor 2 [9] = target: T1, Neuromedin-U receptor 2; test: Agonist activity at human NMUR2 expressed in HEK293 cells at 1 to 100 nM by calcium mobilization assay relative to NMU; type: functional, cell-based
# In short: (§4)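 HEK293 cells transiently transfected with human NMUR1 or NMUR2 plasmid (FuGENE6), reseeded 18 h post-transfection at 4.0 × 10^4 cells/well on poly-D-lysine. After 18 h, loaded 40 min with 4 μM Fluo-4-AM in HBSS/HEPES/probenecid buffer pH 7.4 with 1% FCS, then washed. Peptides in buffer with 0.05% BSA and 0.001% Triton X-100. Maximal FLIPR signal expressed as % of hNMU at 1000 nM.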
# [10] = target: T2, Neuromedin-U receptor 1 (Homo sapiens); test: Agonist activity at human NMUR1 expressed in CHO cells at 10^-12 to 10^-6 M by calcium mobilization assay relative to NMU; type: functional, cell-based; in short: as §3
# [11] = target: T2, Neuromedin-U receptor 1 (Homo sapiens); test: Agonist activity at human NMUR1 expressed in HEK293 cells at 1 to 100 nM by calcium mobilization assay relative to NMU; type: functional, cell-based; in short: as §4
# Neuromedin-U receptor 1 [12] = target: T3, Neuromedin-U receptor 1; test: Partial agonist activity at human NMUR1 expressed in CHO cells by calcium mobilization assay; type: functional, cell-based; in short: as §2
# Neuromedin-U receptor 2 [13] = target: T1, Neuromedin-U receptor 2; test: Agonist activity at human NMUR2 expressed in HEK293 cells at 10 nM by calcium mobilization assay relative to NMU; type: functional, cell-based; in short: as §4
# Neuromedin-U receptor 2 [14] = target: T1, Neuromedin-U receptor 2; test: Agonist activity at human NMUR2 expressed in HEK293 cells at 1 nM by calcium mobilization assay relative to NMU; type: functional, cell-based; in short: as §4
# [15] = target: T2, Neuromedin-U receptor 1 (Homo sapiens); test: Agonist activity at human NMUR1 expressed in HEK293 cells at 1 nM by calcium mobilization assay relative to NMU; type: functional, cell-based; in short: as §4
# [16] = target: T2, Neuromedin-U receptor 1 (Homo sapiens); test: Agonist activity at human NMUR1 expressed in HEK293 cells at 10 nM by calcium mobilization assay relative to NMU; type: functional, cell-based; in short: as §4
molecule,measurement,setting,value
H-FRVDEEFQSPFASQSRGYFLFRPRN-NH2,Selectivity ratio,Homo sapiens [1],5.8
same,EC50,Neuromedin-U receptor 2 [2],2.5 nM
same,Activity,[3],0.43 nM
same,EC50,Neuromedin-U receptor 1 [4],0.43 nM
same,Selectivity ratio,Homo sapiens [5],0.17
same,Activity,Neuromedin-U receptor 2 [6],2.5 nM
CC(C)C[C@H](NC(=O)CCc1ccccc1)C(=O)N[C@@H](Cc1ccccc1)C(=O)N[C@@H](CCCNC(=N)N)C(=O)N1CCC[C@H]1C(=O)N[C@@H](CCCNC(=N)N)C(=O)N[C@@H](CC(N)=O)C(N)=O (Hydrocinnamoyl-LFRPRN-NH2),EC50,Neuromedin-U receptor 2 [7],8.4 nM
same,Selectivity ratio,Homo sapiens [1],0.9
same,Activity,[3],20 nM
same,Intrinsic activity,Neuromedin-U receptor 2 [8],82%
same,Selectivity ratio,Homo sapiens [5],1.1
same,Activity,Neuromedin-U receptor 2 [9],Active
same,Intrinsic activity,[10],71%
same,Activity,Neuromedin-U receptor 2 [6],18 nM
same,Activity,[11],Active
same,EC50,Neuromedin-U receptor 1 [12],9 nM
CC(C)C[C@H](NC(=O)CCC1CCCCC1)C(=O)N[C@@H](CC(C)C)C(=O)N[C@@H](CN)C(=O)N1CCC[C@H]1C(=O)N[C@@H](CCCNC(=N)N)C(=O)N[C@@H](CC(N)=O)C(N)=O ({Propanoyl(3-cHex)}-LL[Dap]PRN-NH2),Activity,Neuromedin-U receptor 2 [13],88%
same,Selectivity ratio,Homo sapiens [1],< 0.0066
same,EC50,Neuromedin-U receptor 2 [2],6.4 nM
same,Activity,[3],> 1000 nM
same,Intrinsic activity,Neuromedin-U receptor 2 [8],98%
same,Selectivity ratio,Homo sapiens [5],> 152
same,Activity,Neuromedin-U receptor 2 [6],6.6 nM
same,Activity,Neuromedin-U receptor 2 [14],70%
N=C(N)NCCC[C@H](NC(=O)[C@@H]1CCCN1C(=O)[C@H](CCCNC(=N)N)NC(=O)[C@H](Cc1ccccc1)NC(=O)[C@H](Cc1ccc2ccccc2c1)NC(=O)CCc1cccnc1)C(=O)N[C@@H](CC(N)=O)C(N)=O ({Propanoyl(3-(3-pyridyl))}-[2Nal]FRPRN-NH2),Selectivity ratio,Homo sapiens [1],49
same,Activity,[15],63%
same,Activity,[3],5.1 nM
same,Activity,[16],84%
same,Selectivity ratio,Homo sapiens [5],0.02
same,Intrinsic activity,[10],79%
same,Activity,Neuromedin-U receptor 2 [6],249 nM
same,Activity,[11],Active
same,EC50,Neuromedin-U receptor 1 [12],2.2 nM
